Data: ChEMBL document CHEMBL1147736, “Trisubstituted acridines as G-quadruplex telomere targeting agents. Effects of extensions of the 3,6- and 9-side chains on quadruplex binding, telomerase activity, and cell proliferation” (J Med Chem, 2006)
Active and inactive are the calls of the source. The calls are words filed in the database; no cut-off is given here.

Key:
[1] = test system: Nucleic Acid; assay: Ratio of binding constant of compound binding to human quadruplex DNA over that of duplex DNA; format: nucleic-acid assay
Outline: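 Streptavidin-chip SPR (BIAcore 2000/3000) with biotinylated quadruplex or -AATT- duplex DNA loaded at 25 nM. Run in HEPES buffer pH 7.4 (0.20 M KCl, 3 mM EDTA, P20) at 25 °C. Steady-state RU from sensorgram plateaus, flow 10–30 µL/min, plotted against free compound concentration to fit binding constants. Value is the ratio of quadruplex to duplex constants.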

[2] = test system: IMR-90; assay: Cytotoxicity in human IMR90 cells by SRB assay; format: functional, cell-based
[3] = molecular target: Telomerase reverse transcriptase (Homo sapiens, UniProt O14746); assay: Inhibition of telomerase activity from human A2780 cells; format: functional, cell-based
Outline: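 TRAP assay with A2780 protein extract, Bradford-quantified. ACX primer (1 µM) and Taq added, 33 PCR cycles. Products on 10% PAGE with SYBR Green I, quantified by gel scanning against a no-protein or heat-inactivated control. Result reported as telEC50.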

[4] = test system: MCF7; assay: Cytotoxicity in human MCF7 cells by SRB assay; format: functional, cell-based
[5] = molecular target: DNA polymerase I, thermostable (Thermus aquaticus) (UniProt P19821); assay: Inhibition of TAQ polymerase activity at 2 uM
Outline: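 PCR with TS forward primer, NT reverse primer (0.5 µM), TSNT template (200 pM), 1 mM MgCl₂, 20 µM dNTPs and 1.25 U Taq, plus compound. Run: 92 °C 2 min, then 33 cycles of 92/52/72 °C. 36 bp product resolved on 10% polyacrylamide gel, stained with SYBR Green I.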

[6] = test system: MCF7; assay: Increase in senescence in MCF7 cells by staining with SA-beta-Gal at 1 uM; format: functional, cell-based; details: Homo sapiens
Outline: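 MCF7 cells in DMEM, counted and reseeded on day 1, treated that day and re-dosed on day 4 each week, over 4 weeks. Weekly, 1 × 10⁵ cells seeded with compound for about 24 h, then fixed and stained with X-gal solution (citrate/phosphate pH 6.0, ferro/ferricyanide) overnight at 37 °C. Blue cells counted by light microscopy as percentage of total versus vehicle control.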

DNA polymerase I, thermostable (Thermus aquaticus), sequence (P19821 whole entry): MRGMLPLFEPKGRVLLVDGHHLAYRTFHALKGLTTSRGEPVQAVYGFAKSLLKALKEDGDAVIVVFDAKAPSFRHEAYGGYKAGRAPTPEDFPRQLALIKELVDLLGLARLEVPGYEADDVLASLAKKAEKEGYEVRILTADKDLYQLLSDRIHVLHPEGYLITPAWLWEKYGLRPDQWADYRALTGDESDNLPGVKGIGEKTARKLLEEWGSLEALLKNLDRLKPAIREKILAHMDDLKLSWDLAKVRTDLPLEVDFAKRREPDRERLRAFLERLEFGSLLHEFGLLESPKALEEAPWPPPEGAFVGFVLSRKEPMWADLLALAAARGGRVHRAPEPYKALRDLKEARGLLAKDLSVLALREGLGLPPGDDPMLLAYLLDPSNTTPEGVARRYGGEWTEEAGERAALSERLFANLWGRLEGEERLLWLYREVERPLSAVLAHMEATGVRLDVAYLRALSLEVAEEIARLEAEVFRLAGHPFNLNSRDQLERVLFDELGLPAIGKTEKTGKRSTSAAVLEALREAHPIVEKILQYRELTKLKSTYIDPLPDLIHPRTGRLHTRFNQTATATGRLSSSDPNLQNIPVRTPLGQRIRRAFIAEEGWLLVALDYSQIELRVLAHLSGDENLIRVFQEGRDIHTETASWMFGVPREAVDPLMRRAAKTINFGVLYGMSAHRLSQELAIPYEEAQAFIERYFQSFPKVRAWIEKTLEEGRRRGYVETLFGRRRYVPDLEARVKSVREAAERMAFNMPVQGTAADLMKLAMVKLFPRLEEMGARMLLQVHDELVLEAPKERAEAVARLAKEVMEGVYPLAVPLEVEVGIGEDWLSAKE
Telomerase reverse transcriptase, sequence (O14746 whole entry): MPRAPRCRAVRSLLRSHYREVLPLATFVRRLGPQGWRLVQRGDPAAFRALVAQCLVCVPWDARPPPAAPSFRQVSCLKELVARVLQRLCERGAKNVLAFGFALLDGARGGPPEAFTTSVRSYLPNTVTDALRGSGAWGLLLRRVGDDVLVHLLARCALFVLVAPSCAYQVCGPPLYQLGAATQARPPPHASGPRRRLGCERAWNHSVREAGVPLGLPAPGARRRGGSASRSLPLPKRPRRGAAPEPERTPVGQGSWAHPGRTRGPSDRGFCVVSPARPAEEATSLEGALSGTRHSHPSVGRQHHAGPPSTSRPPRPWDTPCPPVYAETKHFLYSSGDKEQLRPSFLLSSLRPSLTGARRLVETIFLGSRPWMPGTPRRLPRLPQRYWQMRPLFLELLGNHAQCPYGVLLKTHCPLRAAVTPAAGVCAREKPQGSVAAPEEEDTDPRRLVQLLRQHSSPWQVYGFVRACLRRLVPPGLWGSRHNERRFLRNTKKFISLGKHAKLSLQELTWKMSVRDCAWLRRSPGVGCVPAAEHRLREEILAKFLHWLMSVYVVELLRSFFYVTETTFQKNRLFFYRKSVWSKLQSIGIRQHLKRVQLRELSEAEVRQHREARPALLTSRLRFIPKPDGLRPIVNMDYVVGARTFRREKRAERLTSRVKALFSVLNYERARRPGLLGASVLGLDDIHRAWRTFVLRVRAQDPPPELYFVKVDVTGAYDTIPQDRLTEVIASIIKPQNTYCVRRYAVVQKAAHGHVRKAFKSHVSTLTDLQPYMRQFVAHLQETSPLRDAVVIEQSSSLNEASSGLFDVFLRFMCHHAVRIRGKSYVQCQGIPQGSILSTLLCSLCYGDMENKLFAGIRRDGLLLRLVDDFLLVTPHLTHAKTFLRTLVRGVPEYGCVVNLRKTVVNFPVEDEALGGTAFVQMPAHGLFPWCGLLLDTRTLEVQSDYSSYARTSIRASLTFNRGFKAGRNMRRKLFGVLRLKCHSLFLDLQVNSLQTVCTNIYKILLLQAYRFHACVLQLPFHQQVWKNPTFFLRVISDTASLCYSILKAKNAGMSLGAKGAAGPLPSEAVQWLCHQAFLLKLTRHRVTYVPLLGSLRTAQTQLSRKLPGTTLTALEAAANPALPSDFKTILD

Compound	Ratio [1]	IC50 [2]	EC50 [3]	IC50 [4]	inhibition [5]	Activity [6]
O=C(CCN1CCCC1)Nc1ccc2c(Nc3ccc(NC(=O)CN4CCCC4)cc3)c3ccc(NC(=O)CCN4CCCC4)cc3nc2c1	10.9	> 25 µM	0.167 µM	> 25 µM		
CN(C)c1ccc(Nc2c3ccc(NC(=O)CCCCCN4CCCC4)cc3nc3cc(NC(=O)CCCCCN4CCCC4)ccc23)cc1	5.8	> 25 µM	6.91 µM	> 25 µM	< 25%	
CN(C)c1ccc(Nc2c3ccc(NC(=O)CCCN4CCCC4)cc3nc3cc(NC(=O)CCCN4CCCC4)ccc23)cc1	48	> 25 µM	0.099 µM	8.75 µM	< 25%	Active
CN(C)c1ccc(Nc2c3ccc(NC(=O)CCCCN4CCCC4)cc3nc3cc(NC(=O)CCCCN4CCCC4)ccc23)cc1	4.5	> 25 µM	1.93 µM	> 25 µM	< 25%	
O=C(CCCN1CCCC1)Nc1ccc2c(Nc3ccc(NC(=O)CCN4CCCC4)cc3)c3ccc(NC(=O)CCCN4CCCC4)cc3nc2c1	0.6	> 25 µM	0.326 µM	> 25 µM		
O=C(CCCCN1CCCC1)Nc1ccc2c(Nc3ccc(NC(=O)CCN4CCCC4)cc3)c3ccc(NC(=O)CCCCN4CCCC4)cc3nc2c1	1.6	> 25 µM	0.255 µM	> 25 µM		
O=C(CCN1CCCC1)Nc1ccc(Nc2c3ccccc3nc3ccccc23)cc1			> 20 µM			
CN(C)c1ccc(Nc2c3ccc(NC(=O)CCN4CCCC4)cc3nc3cc(NC(=O)CCN4CCCC4)ccc23)cc1	31	> 25 µM			< 25%	
O=C(CCCN1CCCC1)Nc1ccc(Nc2c3ccc(NC(=O)CCN4CCCC4)cc3nc3cc(NC(=O)CCN4CCCC4)ccc23)cc1	12.8	> 25 µM	0.117 µM	> 25 µM		
O=C(CN1CCCC1)Nc1ccc2cc3ccc(NC(=O)CN4CCCC4)cc3nc2c1	1.2		5.2 µM			
O=C(CCN1CCCC1)Nc1ccc(Nc2c3ccc(NC(=O)CCN4CCCC4)cc3nc3cc(NC(=O)CCN4CCCC4)ccc23)cc1	29	> 25 µM	0.067 µM	> 25 µM		
O=C(CCCCCN1CCCC1)Nc1ccc2c(Nc3ccc(NC(=O)CCN4CCCC4)cc3)c3ccc(NC(=O)CCCCCN4CCCC4)cc3nc2c1	72	> 25 µM	0.146 µM	> 25 µM		
